Converted amounts (≈) assume the structure as drawn.
Assays:
[1] = Metabolic stability in rat liver microsomes assessed as intrinsic clearance half life; type: ADME, Microsome
[2] = Oral bioavailability in Sprague-Dawley rat at 10 mg/kg measured up to 24 hrs by LC-MS/MS analysis; type: ADME, organism-based; details: in vivo
Method in brief: (§1)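 Sprague-Dawley rats, n = 3 per route, sampled over 24 h. Full PK: iv 2 mg/kg in 20% HPbCD with po 10 mg/kg given either in 0.5% HPMC or in 20% HPbCD, depending on study. Fast PK: po only, 10 mg/kg in 0.5% HPMC.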

[3] = Half life in Sprague-Dawley rat at 10 mg/kg, po measured up to 24 hrs by LC-MS/MS analysis; type: ADME, organism-based; details: in vivo; method in brief: as §1
[4] = target: T1, Prostaglandin E2 receptor EP3 subtype (Homo sapiens, UniProt P43115); experiment: Antagonist activity at human EP3 expressed in CHO cells assessed as suppression of sulprostone-induced inhibition of forskolin induced cAMP production measured after 30 mins by HTR-FRET assay; type: functional, cell-based
T1 sequence (P43115 whole entry): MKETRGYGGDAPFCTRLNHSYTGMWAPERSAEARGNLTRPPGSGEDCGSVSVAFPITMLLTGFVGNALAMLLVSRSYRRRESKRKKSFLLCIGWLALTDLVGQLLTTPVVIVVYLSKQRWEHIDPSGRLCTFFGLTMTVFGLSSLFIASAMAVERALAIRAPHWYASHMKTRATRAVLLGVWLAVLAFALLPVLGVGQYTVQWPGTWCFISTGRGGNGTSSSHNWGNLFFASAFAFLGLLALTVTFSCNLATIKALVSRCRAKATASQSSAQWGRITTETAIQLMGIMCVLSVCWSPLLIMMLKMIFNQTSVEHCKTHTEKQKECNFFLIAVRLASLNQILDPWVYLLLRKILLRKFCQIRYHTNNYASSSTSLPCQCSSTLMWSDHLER

[5] = Kinetic solubility of compound at pH 2; type: physicochemical; details: buffer, read-out: Kinetic_solubility
[6] = Kinetic solubility of compound in PBS buffer; type: physicochemical; details: read-out: Kinetic_solubility
[7] = AUClast in Sprague-Dawley rat at 10 mg/kg, po measured up to 24 hrs by LC-MS/MS analysis; type: ADME, organism-based; design: route oral, dose 10 mg/kg, time <=24; details: in vivo; method in brief: as §1
[8] = Cmax in Sprague-Dawley rat at 10 mg/kg, po measured up to 24 hrs by LC-MS/MS analysis; type: ADME, organism-based; design: route oral, dose 10 mg/kg, time <=24; details: in vivo; method in brief: as §1
[9] = target: T1, Prostaglandin E2 receptor EP3 subtype; experiment: Displacement of [3H]-PGE2 from human EP3 expressed in Chem-1 cell membranes incubated for 2 hrs by TopCount scintillation plate reader analysis; design: species or system Membrane
[10] = Metabolic stability in human liver microsomes assessed as intrinsic clearance half life; type: ADME, Microsome
[11] = Clearance in Sprague-Dawley rat at 2 mg/kg, iv measured up to 24 hrs by LC-MS/MS analysis; type: ADME, organism-based; details: in vivo; method in brief: as §1
[12] = Volume of distribution at steady state in Sprague-Dawley rat at 2 mg/kg, iv measured up to 24 hrs by LC-MS/MS analysis; type: ADME, organism-based; details: in vivo, read-out: Vdss; method in brief: as §1
[13] = Plasma protein binding in rat; type: ADME, cell-free; details: read-out: PPB (converted)
[14] = Plasma protein binding in human; type: ADME, cell-free; details: read-out: PPB (converted)
[15] = Apparent permeability across apical to basolateral side in dog MDCK cells; type: ADME, cell-based, Canis lupus familiaris
[16] = target: T2, Prostaglandin E2 receptor EP3 subtype (Rattus norvegicus, UniProt P34980); experiment: Binding affinity to rat EP3
T2 sequence (P34980 whole entry): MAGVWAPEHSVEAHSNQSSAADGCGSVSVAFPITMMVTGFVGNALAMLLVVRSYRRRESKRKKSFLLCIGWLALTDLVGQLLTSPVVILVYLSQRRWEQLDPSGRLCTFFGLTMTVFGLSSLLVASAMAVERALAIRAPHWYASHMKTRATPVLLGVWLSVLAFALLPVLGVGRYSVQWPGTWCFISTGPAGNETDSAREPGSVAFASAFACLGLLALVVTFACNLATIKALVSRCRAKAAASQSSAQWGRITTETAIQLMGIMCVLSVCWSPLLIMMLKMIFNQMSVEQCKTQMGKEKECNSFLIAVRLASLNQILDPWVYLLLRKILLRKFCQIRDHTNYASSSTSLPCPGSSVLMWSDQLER

half-life [1] | bioavailability [2] | half-life [3] | IC50 [4] | solubility kinetic [5] | solubility kinetic [6] | AUC(0-t) at 24 h [7] | Cmax [8] | Ki [9] | half-life [10] | clearance [11] | Vd [12] | fraction unbound [13] | fraction unbound [14] | Papp A→B [15] | Ki [16] | SMILES
> 3 h | 118% | 4 h | 39 nM | 12.7 µM (≈ 5.34 µg/mL) | 17.2 µM (≈ 7.23 µg/mL) | 12.7 µg·h/mL | 1230 ng/mL | 17 nM | > 3 h | 15.6 mL/min/kg | 1.96 L/kg | – | – | – | – | C/C(=C1/OC(=O)NC1=O)C(c1ccc(-c2ccc3cccc(F)c3c2)[nH]c1=O)C(C)C (centres undefined)
> 3 h | 54.9% | 9.8 h | – | 21.7 µM (≈ 9.51 µg/mL) | 30.8 µM (≈ 13.5 µg/mL) | 100 µg·h/mL | 8740 ng/mL | – | > 3 h | 0.93 mL/min/kg | 0.24 L/kg | 0.0018 | 0.0011 | – | – | CCn1ncc2c(F)cc(-c3ccc(C(/C=C4\OC(=O)NC4=O)(CC)CC)c(=O)[nH]3)cc21
> 3 h | 97.7% | 4.6 h | – | 8 µM (≈ 3.25 µg/mL) | 28 µM (≈ 11.4 µg/mL) | 159 µg·h/mL | 24600 ng/mL | – | > 3 h | 1.06 mL/min/kg | 0.23 L/kg | 0.0001 | 0.0008 | 9.9 ×10⁻⁶ cm/s | 1 nM | CC(C)C(/C=C1\OC(=O)NC1=O)c1ccc(-c2ccc3cccc(F)c3c2)[nH]c1=O (centres undefined)
0.503 h | – | – | 27 nM | 25.1 µM (≈ 10.3 µg/mL) | 21.1 µM (≈ 8.62 µg/mL) | 218 µg·h/mL | 44100 ng/mL | 8 nM | 2.07 h | – | – | 0.0021 | 0.0032 | 10.8 ×10⁻⁶ cm/s | – | CC(C)[C@H](C[C@@H]1OC(=O)NC1=O)c1ccc(-c2ccc3cccc(F)c3c2)[nH]c1=O (relative stereo)

From ChEMBL document CHEMBL4680377, “Discovery of a Novel Series of Pyridone-Based EP3 Antagonists for the Treatment of Type 2 Diabetes” (ACS Med Chem Lett, 2021)
